Screening results (PubChem BioAssay)
CSC inhib = cancer stem cell viability inhibitors, primary screen, luminescence; actives 1.1% (n = 300,000); cancer stem cell-like cells viability; inhibition, % at 7.5 µM; in the data active = inhibition above about 75%; inconclusive = no clear call, values can overlap the other calls; tested in HMLE shEcad cells
SKKanGAS inh = S. pyogenes SKKanGAS growth inhibitors in kanamycin, primary screen, streptokinase expression inhibitor project, SKKanGAS strain, BacTiter-Glo luminescence | 6 h | actives 1.3% (n = 300,000) | inhibition, % at 7.5 µM;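 active = mean replicate score, as percent of positive control median, at least 50; inconclusive = mean below 50 but one replicate at or above 50; inactive = mean and every replicate below 50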;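 also: strain carries kanamycin resistance gene driven by streptokinase promoter and grows in 40 µg/ml kanamycin; loss of luminescence reflects streptokinase promoter inhibition or plain growth inhibition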
PglD DTNB = C. jejuni PglD acetyltransferase inhibitors, primary screen, biochemical, DTNB colorimetric, single point. actives 0.098% (n = 360,000). inhibition, % at 12.5 µM. UDP-N-acetylbacillosamine N-acetyltransferase PglD (Campylobacter jejuni). purified PglD enzyme, DTNB colorimetric CoA detection; in the data active = inhibition above about 16%, passing the limit was not always enough; inconclusive = no clear call, values can overlap the other calls
Rtt109 Vps75 = inhibitors of C. albicans Rtt109/Vps75 HAT, primary screen, biochemical, ThioGlo CoA-SH fluorescence, plate reader; inhibition, % at 34.9 µM; actives 0.16% (n = 330,000); purified Rtt109/Vps75, 4 h;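 active = inhibition of at least 50% in every replicate; inconclusive = best replicate reaches 50% inhibition but some replicates fall short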
Target sequence (Q5AAJ8 whole entry, looked up): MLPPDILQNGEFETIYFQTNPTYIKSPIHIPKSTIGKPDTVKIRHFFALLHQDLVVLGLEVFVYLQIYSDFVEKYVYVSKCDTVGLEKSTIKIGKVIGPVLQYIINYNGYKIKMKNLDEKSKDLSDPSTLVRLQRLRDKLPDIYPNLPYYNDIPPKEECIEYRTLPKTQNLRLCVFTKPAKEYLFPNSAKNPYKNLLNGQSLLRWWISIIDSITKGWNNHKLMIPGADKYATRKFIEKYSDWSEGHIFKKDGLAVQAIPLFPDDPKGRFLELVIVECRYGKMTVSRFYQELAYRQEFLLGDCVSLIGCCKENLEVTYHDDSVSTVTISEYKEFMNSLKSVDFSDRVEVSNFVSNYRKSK
FN deposit inh = inhibitors of fibronectin matrix deposition, primary screen, AH1F cells, Alexa488-fibronectin fluorescence, plate reader | AH1F fibroblasts, overnight | inhibition, % at 12.6 µM | actives 0.086% (n = 350,000);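 active = mean inhibition across replicates of 30% or more, regardless of how many single replicates reach that level; inconclusive = mean under 30% yet at least half of replicates reach 30%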
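Material: AH1F fibroblast monolayer depositing Alexa488-labelled fibronectin into matrix | Input: 10000 AH1F cells/well | Medium: DMEM plus 2% serum, read in PBS | Reagent: Alexa488-fibronectin, 24 nM final in well | Compound dosing: One dose per compound, pinned | Schedule: 1 h adhesion, overnight exposure | Measured by: Fluorescence at 485 nm excitation, 525 nm emission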
PfHsp90 yeast 2 = growth inhibition of PfHsp90-expressing yeast, primary screen, antimalarial PfHsp90 inhibitor project, S. cerevisiae, BacTiter-Glo luminescence, single point, set 2; BacTiter-Glo ATP, 48 h; yeast lacking PDR1 and PDR3 efflux regulators; inhibition, % at 9.4 µM; actives 0.32% (n = 310,000); AID 504621, 2011;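 active = every replicate shows inhibition above about 80%, whatever the replicate mean, limit read from the data; inconclusive = mean inhibition reaches the set limit but some replicate falls short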
Hits are given with their value; n = inactive; u = inconclusive; x = not tested or not shown. Shown are actives, neighbours in structure and some others; about 1.7% of the full set was active somewhere.

SMILES	CSC inhib	SKKanGAS inh	PglD DTNB	Rtt109 Vps75	FN deposit inh	PfHsp90 yeast 2
CC(C(Sc1ccccc1N)c1ccccc1)[N+](=O)[O-] (stereo not drawn)	94	n	x	x	n	n
COc1ccccc1-c1cn(CC[C@H]2CC[C@H](NS(=O)(=O)c3ccccc3C)[C@H](CO)O2)nn1	x	x	n	x	n	x
Cc1ccc(NC(=O)c2cc(N3C(=O)C=CC3=O)ccc2N2CCOCC2)cc1Cl	n	61	x	n	n	105
COc1ccc(-c2noc3c2-c2nc(-c4ccccc4C)sc2CC3)cc1	75.8	n	x	x	n	x
C#CCOCCOCCOCCNc1nc(N2CCN(C(=O)[C@H](CCCN=C(N)N)n3cc(C(N)[C@@H](C)CC)nn3)CC2)nc(N2CCN(C(=O)[C@H](CCCCN)n3cc([C@@H](N)[C@H](C)CC)nn3)CC2)n1 (stereo partly drawn)	n	x	n	53.8	n	n
CCC(=O)Nc1ccc2c(c1)OC[C@@H](C)N(C(=O)c1cnccn1)C[C@@H](C)[C@@H](OC)CN(C)C2=O	x	x	n	x	n	x
CCOc1ccccc1NCc1cc(=O)oc2cc(C)c(O)cc12	n	n	n	n	n	n
Cc1noc(C)c1COc1ccc(C(=O)Nc2ccccc2)cc1	n	n	x	n	n	n
CCCNC(=O)N1[C@H](CO)[C@@H](c2ccccc2)[C@@H]1CNC(=O)c1ccc(F)cc1	x	x	n	x	n	x
COc1cc(OC)cc(C(=O)Nc2nnc(-c3cccnc3)o2)c1	n	n	x	n	n	n
N#Cc1ccc(NC(=O)Nc2ccc(Cl)cc2)cc1	x	55	n	n	x	n
CC(C)NC(=O)N1C[C@H]2[C@@H](c3ccccc31)[C@@H](CO)N2C(=O)Nc1cccc(F)c1	x	x	n	x	x	x
Cc1ccc(NNC(=O)c2ccno2)cc1C	n	n	x	n	n	n
CN1C(=O)c2cc(NC(=O)C3CCC3)ccc2OC[C@@H]2O[C@@H](CC(=O)NCC3CCCCC3)CC[C@H]21	x	x	x	x	n	x
NS(=O)(=O)c1ccc(N2N=C(c3ccccc3)CC2c2ccc(F)cc2)cc1 (stereo not drawn)	n	63.9	x	n	x	n
COc1ccc(/C=N/NC(=O)c2ccc(COCC(F)(F)C(F)F)cc2)cc1	n	n	x	n	n	n
C=C(C)[C@@H]1CCC2(C(=O)O)CC[C@]3(C)[C@H](CC[C@@H]4[C@@]5(C)CCC(=O)C(C)(C)[C@@H]5CC[C@]43C)[C@@H]12 (stereo partly drawn)	n	104	n	n	n	n
O=C1O[C@@H](c2ccccc2)[C@@H](c2ccccc2)N2[C@@H](c3ccccc3OCCO)[C@]3(C(=O)Nc4ccc(C#CCCO)cc43)[C@@H](C(=O)O)[C@H]12	x	x	n	x	x	x
CO[C@@H]1CN(C)C(=O)c2ccc(NS(C)(=O)=O)cc2OC[C@@H](C)NC[C@@H]1C	x	x	n	x	n	x
CN1CCC(OC(=O)c2cccc(Cl)c2)CC1	117.3	n	n	n	x	n
O=C(N/N=C/c1ccc2c(c1)OCO2)c1ccc(COCC(F)(F)C(F)F)cc1	83	n	n	n	x	n
CCCCOc1ccc(OC(=O)c2cccnc2)cc1	n	n	n	n	n	n
COc1cccc(-n2c(SCc3cc(=O)oc4cc(O)c(O)cc34)nc3ccccc3c2=O)c1	100	n	n	n	n	n
COc1cccc(/C=N/NC(=O)c2cc3c(OC)ccc(OC)c3[nH]2)c1O	102.5	106.5	x	n	n	n
COc1ccc(S(=O)(=O)Nc2ccccn2)cc1	n	n	n	n	n	n
SMILES	CSC inhib	SKKanGAS inh	PglD DTNB	Rtt109 Vps75	FN deposit inh	PfHsp90 yeast 2
C[C@@H]1CN([C@@H](C)CO)C(=O)c2cc(C#Cc3ccccn3)cnc2O[C@@H]1CN(C)Cc1ccncc1	x	x	n	x	n	x
Cc1ccc(-c2cc(-c3ccccc3)nc(NN)n2)cc1	83	n	n	n	n	n
CCOC(=O)c1cnc(-n2nc(C)cc2C)nc1NC1CCCCC1	n	83	n	n	x	n
CC(=O)Nc1ccc(OCC(O)CN2CCN(c3cc(Cl)ccc3C)CC2)cc1 (stereo not drawn)	84.5	n	n	n	n	n
Cc1ccc(OCCOCCN2CCN(C)CC2)c(C(C)(C)C)c1	n	n	n	n	n	n
Oc1ccc(N=Nc2ccc3c(c2)OCCO3)c2ncccc12	98	89	n	n	n	n
O=C(NCC(F)(F)F)[C@@H]1[C@@H](CO)[C@@H]2Cn3c(ccc(-c4ccncc4)c3=O)[C@@H]2N1Cc1ccncc1	x	x	n	x	x	x
O=C(C[C@@H]1CC[C@H](NC(=O)c2ccc(F)cc2)[C@H](CO)O1)NCCc1ccncc1	x	x	n	x	x	x
COc1ccc(C2CC(c3ccccc3)=NN2c2ccc(S(N)(=O)=O)cc2)cc1 (stereo not drawn)	n	u	x	n	n	n
CC=Cc1ccc2n(c1=O)C[C@@H]1[C@@H](CO)[C@H](C(=O)N3CCCCC3)[C@H]2N1C(=O)C1CC1 (mixture of isomers)	x	x	n	x	x	x
CCOC(=O)C(C)(C)N(Cc1ccc(Cl)cc1)S(=O)(=O)c1ccc(Cl)c([N+](=O)[O-])c1	109	n	x	x	x	x
COc1ccccc1NC(=O)CSc1nnc(C2CCCCC2)n1-c1ccccc1	82	n	n	n	n	n
CC(/C=N/n1c(-c2ccc(Cl)cc2)n[nH]c1=S)=C\c1ccco1	n	n	n	n	n	n
COc1cccc2sc(NNC(=O)COc3ccccc3)nc12	x	n	n	n	n	n
CCOc1ccc2c(c1)-c1c(ssc1=S)C(C)(C)N2C(=O)c1ccco1	85	n	n	n	n	n
Cc1ccc2cc(CN(Cc3cccs3)C(=O)c3ccco3)c3nnnn3c2c1C	n	63.1	x	x	x	x
O=C1/C(=C/c2cccnc2)CC/C1=C\c1cccnc1	n	n	n	n	n	n
CCS(=O)(=O)Nc1ccc2c(c1)C(=O)N(C)C[C@@H](OC)[C@@H](C)CN(C(=O)NC(C)C)[C@H](C)CO2	x	x	n	x	n	x
COCC(=O)N1C[C@H](C)[C@H](OC)CN(C)C(=O)c2cc(NC(=O)NC(C)C)ccc2OC[C@@H]1C	x	x	n	x	n	x
C[C@@H]1CN([C@@H](C)CO)C(=O)c2cc(NS(=O)(=O)c3cn(C)cn3)ccc2O[C@H]1CN(C)Cc1ccccc1	x	x	n	x	x	x
Cc1nn(Cc2c(F)c(F)c(F)c(F)c2F)c(C)c1NC(=O)c1cccc(COc2ccccc2Cl)c1	n	n	n	n	n	n
C[C@@H]1CN([C@H](C)CO)C(=O)c2cccc(NS(=O)(=O)c3cn(C)cn3)c2O[C@H]1CN(C)C(=O)NC1CCCCC1	x	x	n	x	n	x
